Article PMC3457684 (Science translational medicine, 2012)
Values joined by “and” are separate entries in the source; they are usually repeats but may differ in a detail not shown here. Equal values may be shown once. Read-outs that look alike come from different tables or passages of the source.

Key:
[1] = tested on: L. donovani; conditions: similar in vivo studies; cited from earlier work
[2] = tested on: L. donovani (strain LdBOB) promastigotes; test: In vitro drug sensitivity assay, promastigotes; format: cell-based, Leishmania donovani; conditions: for EC50: Leishmania donovani, 72 h, read-out: L. donovani EC50, Promastigote
Outline: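 Clonal LdBOB promastigotes were grown at 26 °C in stage-specific medium. Triplicate cultures were seeded at 1 × 10⁵ parasites ml⁻¹ with test compound for 72 h, then given 50 μM resazurin, and fluorescence (ex 528, em 590 nm) was read after 4 h. For isobolograms, mid-log promastigotes received the two metabolites in fixed combinations relative to their respective EC50s. The EC50 of each combination was determined at 72 h (triplicate, mean ± SD) and plotted.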

[3] = tested on: L. donovani (strain LdBOB) axenic amastigotes; test: In vitro drug sensitivity assay, axenic amastigotes; format: cell-based; conditions: Leishmania donovani
Outline: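 Clonal LdBOB axenic amastigotes were grown at 37 °C in 5% CO₂ in stage-specific medium and cycled between stages after at most 7 passages. Triplicate cultures were seeded at 1 × 10⁵ parasites ml⁻¹ with test compound for 72 h. Resazurin (50 μM) was added, and fluorescence (ex 528, em 590 nm) was read 4 h later. At least three experiments were run; results are weighted mean plus weighted standard deviation.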

[4] = tested on: intracellular L. donovani (LV9) amastigotes in peritoneal mouse macrophages; test: In macrophage drug sensitivity assay; format: cell-based, Leishmania donovani; conditions: strain LV9, peritoneal mouse macrophages, 72h
[5] = tested on: L. donovani strain LV9; test: In vivo drug sensitivity, mouse model of visceral leishmaniasis; parameters: species or system BALB/c mice; conditions: oral, once daily for 5 days
[6] = Plasma protein binding by equilibrium dialysis; format: in vitro ADME; conditions: mouse
[7] = tested on: L. donovani (strain LdBOB) axenic amastigotes overexpressing L. major nitroreductase; test: Drug susceptibility of axenic amastigotes overexpressing L. major nitroreductase; format: cell-based, Leishmania donovani; conditions: for shift in sensitivity, nitroreductase overexpressing vs wildtype: axenic amastigotes; for EC50: read-out: EC50, axenic amastigotes overexpressing nitroreductase
[8] = Fexinidazole exposure in mice after acute oral dosing; format: in vivo, BALB/c mice; conditions: single oral dose of fexinidazole 200 mg kg^−1, mouse blood
[9] = tested on: L. donovani (strain LdBOB) axenic amastigotes; test: Cytocidal effect on axenic amastigotes; format: cell-based, Leishmania donovani; conditions: drug at 10 times its EC50 (sulfone 36 μM), wash-out and sub-culture without drug
Outline: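 Early-log LdBOB axenic amastigotes (~1 × 10⁶ ml⁻¹), grown at 37 °C in 5% CO₂, were exposed to test compound at 36 μM. At intervals, cell density was counted, and samples were removed, washed and resuspended in fresh drug-free medium. Viability of washed parasites was followed for up to 72 h after drug removal to find the point of irreversible toxicity.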

[10] = 72 h, read-out: L. donovani EC50, Axenic amastigote
[11] = read-out: EC50, wildtype axenic amastigotes

| Compound | ED50 [1] [mg/kg] | ED90 [1] [mg/kg] | EC50 [2] [µM] | EC50 [3, 10] [µM] | L. donovani EC50, Amastigote (in macrophages) [4] | tolerability in mice ([5]; up to 200 mg kg^−1) | ED50 ([5]; liver parasite burden day 14) | fraction unbound [6] | shift in sensitivity, nitroreductase overexpressing vs wildtype [7] | EC50 [3, 11] [µM] | EC50 [7] [µM] | interaction in combination (isobologram) ([2]; fexinidazole sulfoxide plus sulfone, LdBOB promastigotes, 72h) | time blood concentration stays above EC99 [8] | exposure time after which no viable parasites could be recovered [9] [h] |
| --- | --- | --- | --- | --- | --- | --- | --- | --- | --- | --- | --- | --- | --- | --- |
| O.O.O.O.O.O.O.O.O.O=C([O-])[C@@H]1[O][Sb](=[O])([O][Sb]2(=[O])[O][C@H]([C@H](O)CO)[C@H](O)[C@H](C(=O)[O-])[O]2)[O][C@H]([C@H](O)CO)[C@@H]1O.[Na+].[Na+].[Na+] (stereo partly drawn) [Pentostam] | 20 | 57 | – | – | – | – | – | – | – | – | – | – | – | – |
| CSc1ccc(OCc2ncc([N+](=O)[O-])n2C)cc1 [Fexinidazole, fexinidazole] | – | – | 5.6 ± 0.2 | 2.8 ± 0.1 | inactive | well tolerated | ~12 mg/kg and 11.9 ± 2.3 mg/kg | 0.15 | 19 fold | – | – | – | – | – |
| CC1CS(=O)(=O)CCN1/N=C/c1ccc([N+](=O)[O-])o1 (stereo not drawn) [nifurtimox] | – | – | – | – | – | – | – | – | 27 fold | 5.6 ± 0.2 | 0.2 ± 0.1 | – | – | – |
| Cn1c([N+](=O)[O-])cnc1COc1ccc([S+](C)[O-])cc1 (stereo not drawn) [Fexinidazole sulfoxide, fexinidazole sulfoxide] | – | – | 3.1 ± 0.1 | 4.5 ± 0.3 | – | – | – | 0.86 | – | – | – | additive | 8 h | 30 |
| Cn1c([N+](=O)[O-])cnc1COc1ccc(S(C)(=O)=O)cc1 [Fexinidazole sulfone, fexinidazole sulfone] | – | – | 4.8 ± 0.1 | 1.6 ± 0.1 | – | – | – | 0.73 | 19 fold | 4.4 ± 0.1 | 0.23 ± 0.1 | – | more than 24 h | 30 |
| CCCCCCCCCCCCCCCCOP(=O)([O-])OCC[N+](C)(C)C [Miltefosine, miltefosine] | 4 | 27 | 6.1 ± 0.3 | 4.4 ± 0.2 | – | – | – | 0.002 | no concomitant shift | – | 4.9 ± 0.2 | – | – | – |
